Source: ChEMBL document CHEMBL3259745, “Identification of trisubstituted-pyrazol carboxamide analogs as novel and potent antagonists of farnesoid X receptor” (Bioorg Med Chem, 2014)
Activity calls are given as the source filed them. No cut-off for these calls is given here.

Target: T1, Bile acid receptor (Homo sapiens) (UniProt Q96RI1)
T1 sequence (whole entry): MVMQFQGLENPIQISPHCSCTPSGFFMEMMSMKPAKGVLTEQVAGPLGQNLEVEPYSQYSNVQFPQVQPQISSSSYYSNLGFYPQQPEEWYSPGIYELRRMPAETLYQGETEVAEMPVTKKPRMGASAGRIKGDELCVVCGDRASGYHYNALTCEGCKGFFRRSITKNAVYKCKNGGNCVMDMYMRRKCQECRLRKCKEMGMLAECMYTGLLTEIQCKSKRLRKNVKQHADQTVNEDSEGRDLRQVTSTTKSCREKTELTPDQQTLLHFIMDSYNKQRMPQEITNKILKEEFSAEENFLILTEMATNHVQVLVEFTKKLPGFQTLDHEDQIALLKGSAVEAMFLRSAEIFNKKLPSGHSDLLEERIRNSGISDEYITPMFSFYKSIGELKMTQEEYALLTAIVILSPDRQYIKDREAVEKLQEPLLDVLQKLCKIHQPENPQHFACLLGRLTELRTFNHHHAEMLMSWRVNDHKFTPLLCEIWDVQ
Test: Inhibition of GW4064-induced transactivation of FXR (unknown origin) expressed in HEK293T cells at 40 uM after 16 hrs by beta-lactamase reporter gene assay relative to control
Assay type: cell-based
Settings: HEK-293T

Compound	inhibition [%]
Cc1ccc(-c2nn(-c3ccccc3)cc2C(=O)Nc2cccc(S(=O)(=O)N3CCOCC3)c2)cc1	32.8
O=C(Nc1ccc(S(=O)(=O)N2CCOCC2)cc1)c1cn(-c2ccccc2)nc1-c1ccc(F)cc1	34.7
Cc1ccc(-c2nn(-c3ccc(F)cc3)cc2C(=O)Nc2ccc(C)c(S(=O)(=O)N3CCOCC3)c2)cc1	72
COc1cccc(-c2nn(C(C)C)cc2C(=O)Nc2ccc(C)c(S(=O)(=O)N3CCOCC3)c2)c1	97.8
COc1cccc(Cn2cc(CNc3ccc(C)c(S(=O)(=O)N4CCOCC4)c3)c(C(C)C)n2)c1	64.8
Cc1ccc(-c2nn(-c3cccc(C(F)(F)F)c3)cc2C(=O)Nc2ccc(C)c(S(=O)(=O)N3CCOCC3)c2)cc1	54.8
O=C(Nc1cccc(S(=O)(=O)N2CCOCC2)c1)c1cn(-c2ccccc2)nc1-c1ccc(Cl)cc1	38.8
O=C(Nc1ccc(S(=O)(=O)N2CCOCC2)cc1)c1cn(-c2ccccc2)nc1-c1ccc(Cl)cc1	20.6
Cc1ccc(NC(=O)c2cnn(-c3cccnc3)c2)cc1S(=O)(=O)N1CCOCC1	16.1
O=C(Nc1cccc(S(=O)(=O)N2CCOCC2)c1)c1cn(-c2ccccc2)nc1-c1ccc(F)cc1	42.6
Cc1ccc(NC(=O)c2cn(C(C)C)nc2-c2ccc(C(F)(F)F)cc2)cc1S(=O)(=O)N1CCOCC1	100
Cc1ccc(-c2nn(C(C)C)cc2CNc2ccc(C)c(S(=O)(=O)N3CCOCC3)c2)cc1	36.8
Cc1ccc(-c2nn(C(C)C)cc2C(=O)N(C)c2ccc(C)c(S(=O)(=O)N3CCOCC3)c2)cc1	86.4
Cc1ccc(-c2nn(C(C)C)cc2C(=O)Nc2ccc(C)c(S(=O)(=O)N3CCOCC3)c2)cc1	99.1
Cc1ccc(-c2nn(-c3ccc(Cl)cc3Cl)cc2C(=O)Nc2ccc(C)c(S(=O)(=O)N3CCOCC3)c2)cc1	89.9
O=C(Nc1cccc(S(=O)(=O)N2CCOCC2)c1)c1cn(-c2ccccc2)nc1-c1ccccc1	54.9

Tested on: not listed separately
Test: Cytotoxicity against HEK293T cells expressing FXR and beta-lactamase genes assessed as inhibition of cell viability at 40 uM after 16 hrs by CellTiter-Glo luminescent assay relative to control
Assay type: cell-based, HEK-293T
Settings: human, read-out: INH
How it was run: (§1)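 Viability run alongside the agonist assay in the same GeneBLAzer FXR HEK 293T cells: 20,000 cells/well in phenol red-free DMEM with 2% charcoal/dextran-treated FBS, 0.5% DMSO, 16 h at 37°C. Cooled 20 min, then CellTiter-Glo added for 20 min in dark; luminescence read.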

Compound	cytotoxicity at 16 h, 40 µM [%]
Cc1ccc(-c2nn(-c3ccccc3)cc2C(=O)Nc2cccc(S(=O)(=O)N3CCOCC3)c2)cc1	5.4
O=C(Nc1ccc(S(=O)(=O)N2CCOCC2)cc1)c1cn(-c2ccccc2)nc1-c1ccc(F)cc1	< 5
Cc1ccc(-c2nn(-c3ccc(F)cc3)cc2C(=O)Nc2ccc(C)c(S(=O)(=O)N3CCOCC3)c2)cc1	18.5
COc1cccc(Cn2cc(CNc3ccc(C)c(S(=O)(=O)N4CCOCC4)c3)c(C(C)C)n2)c1	13.9
Cc1ccc(-c2nn(-c3cccc(C(F)(F)F)c3)cc2C(=O)Nc2ccc(C)c(S(=O)(=O)N3CCOCC3)c2)cc1	7.3
O=C(Nc1cccc(S(=O)(=O)N2CCOCC2)c1)c1cn(-c2ccccc2)nc1-c1ccc(Cl)cc1	< 5
O=C(Nc1ccc(S(=O)(=O)N2CCOCC2)cc1)c1cn(-c2ccccc2)nc1-c1ccc(Cl)cc1	< 5
Cc1ccc(NC(=O)c2cnn(-c3cccnc3)c2)cc1S(=O)(=O)N1CCOCC1	27.9
O=C(Nc1cccc(S(=O)(=O)N2CCOCC2)c1)c1cn(-c2ccccc2)nc1-c1ccc(F)cc1	16.3
Cc1ccc(NC(=O)c2cn(C(C)C)nc2-c2ccc(C(F)(F)F)cc2)cc1S(=O)(=O)N1CCOCC1	19.5
CC(C)c1onc(-c2c(Cl)cccc2Cl)c1COc1ccc(/C=C/c2cccc(C(=O)O)c2)c(Cl)c1	< 5
Cc1ccc(-c2nn(C(C)C)cc2CNc2ccc(C)c(S(=O)(=O)N3CCOCC3)c2)cc1	10.5
Cc1ccc(-c2nn(C(C)C)cc2C(=O)N(C)c2ccc(C)c(S(=O)(=O)N3CCOCC3)c2)cc1	15
Cc1ccc(-c2nn(C(C)C)cc2C(=O)Nc2ccc(C)c(S(=O)(=O)N3CCOCC3)c2)cc1	< 5
Cc1ccc(-c2nn(-c3ccc(Cl)cc3Cl)cc2C(=O)Nc2ccc(C)c(S(=O)(=O)N3CCOCC3)c2)cc1	< 5
C[C@H](CCC(=O)O)[C@H]1CC[C@H]2[C@@H]3CC[C@@H]4C[C@H](O)CC[C@]4(C)[C@H]3CC[C@]12C [LITHOCHOLIC ACID]	< 5
O=C(Nc1cccc(S(=O)(=O)N2CCOCC2)c1)c1cn(-c2ccccc2)nc1-c1ccccc1	7.1

Target: T1, Bile acid receptor (Homo sapiens)
Test: Antagonist activity at human GST-tagged FXR at 40 uM after 20 mins by TR-FRET assay relative to control
Settings: not given

Compound	inhibition [%]
Cc1ccc(-c2nn(C(C)C)cc2C(=O)N(C)c2ccc(C)c(S(=O)(=O)N3CCOCC3)c2)cc1	133

Target: T1, Bile acid receptor (Homo sapiens)
Test: Antagonist activity at human GST-tagged FXR at 164 nM after 20 mins by TR-FRET assay relative to control
Settings: not given

Compound	inhibition [%]
O=C(Nc1ccc(S(=O)(=O)N2CCOCC2)cc1)c1cn(-c2ccccc2)nc1-c1ccc(F)cc1	21.2
Cc1ccc(-c2nn(-c3cccc(C(F)(F)F)c3)cc2C(=O)Nc2ccc(C)c(S(=O)(=O)N3CCOCC3)c2)cc1	77.5
Cc1ccc(-c2nn(-c3ccc(Cl)cc3Cl)cc2C(=O)Nc2ccc(C)c(S(=O)(=O)N3CCOCC3)c2)cc1	120

Target: T1, Bile acid receptor (Homo sapiens)
Test: Antagonist activity at human GST-tagged FXR at 493 nM after 20 mins by TR-FRET assay relative to control
Settings: not given

Compound	inhibition [%]
Cc1ccc(-c2nn(-c3ccccc3)cc2C(=O)Nc2cccc(S(=O)(=O)N3CCOCC3)c2)cc1	27.5
Cc1ccc(-c2nn(-c3ccc(F)cc3)cc2C(=O)Nc2ccc(C)c(S(=O)(=O)N3CCOCC3)c2)cc1	95
O=C(Nc1cccc(S(=O)(=O)N2CCOCC2)c1)c1cn(-c2ccccc2)nc1-c1ccc(F)cc1	53.3
O=C(Nc1cccc(S(=O)(=O)N2CCOCC2)c1)c1cn(-c2ccccc2)nc1-c1ccccc1	44.4

Target: T1, Bile acid receptor (Homo sapiens)
Test: Antagonist activity at human GST-tagged FXR at 4.4 uM after 20 mins by TR-FRET assay relative to control
Settings: not given

Compound	inhibition [%]
COc1cccc(Cn2cc(CNc3ccc(C)c(S(=O)(=O)N4CCOCC4)c3)c(C(C)C)n2)c1	72.5
Cc1ccc(NC(=O)c2cn(C(C)C)nc2-c2ccc(C(F)(F)F)cc2)cc1S(=O)(=O)N1CCOCC1	133
Cc1ccc(-c2nn(C(C)C)cc2C(=O)Nc2ccc(C)c(S(=O)(=O)N3CCOCC3)c2)cc1	131

Target: T1, Bile acid receptor (Homo sapiens)
Test: Antagonist activity at human GST-tagged FXR at 13.3 uM after 20 mins by TR-FRET assay relative to control
Settings: not given

Compound	inhibition [%]
COc1cccc(-c2nn(C(C)C)cc2C(=O)Nc2ccc(C)c(S(=O)(=O)N3CCOCC3)c2)c1	150
Cc1ccc(NC(=O)c2cnn(-c3cccnc3)c2)cc1S(=O)(=O)N1CCOCC1	18.8
Cc1ccc(-c2nn(C(C)C)cc2CNc2ccc(C)c(S(=O)(=O)N3CCOCC3)c2)cc1	99.5

Tested on: not listed separately
Test: Cytotoxicity against HEK293T cells expressing FXR and beta-lactamase genes assessed as inhibition of cell viability at 4.4 uM after 16 hrs by CellTiter-Glo luminescent assay relative to control
Assay type: cell-based, HEK-293T
Settings: human, read-out: INH
How it was run: as §1

Compound	cytotoxicity at 16 h, 4.4 µM [%]
COc1cccc(-c2nn(C(C)C)cc2C(=O)Nc2ccc(C)c(S(=O)(=O)N3CCOCC3)c2)c1	10.8

Target: T1, Bile acid receptor (Homo sapiens)
Test: Antagonist activity at human GST-tagged FXR at […] nM after 20 mins by TR-FRET assay relative to control
Settings: not given

Compound	inhibition [%]
O=C(Nc1cccc(S(=O)(=O)N2CCOCC2)c1)c1cn(-c2ccccc2)nc1-c1ccc(Cl)cc1	36.9
O=C(Nc1ccc(S(=O)(=O)N2CCOCC2)cc1)c1cn(-c2ccccc2)nc1-c1ccc(Cl)cc1	17.8

Target: T1, Bile acid receptor (Homo sapiens)
Test: Agonist activity at FXR (unknown origin) expressed in HEK293T cells after 16 hrs by beta-lactamase reporter gene assay relative to control
Assay type: cell-based
Settings: HEK-293T

Compound	Activity
Cc1ccc(-c2nn(-c3ccc(F)cc3)cc2C(=O)Nc2ccc(C)c(S(=O)(=O)N3CCOCC3)c2)cc1	inactive
COc1cccc(-c2nn(C(C)C)cc2C(=O)Nc2ccc(C)c(S(=O)(=O)N3CCOCC3)c2)c1	inactive
COc1cccc(Cn2cc(CNc3ccc(C)c(S(=O)(=O)N4CCOCC4)c3)c(C(C)C)n2)c1	inactive
Cc1ccc(-c2nn(-c3cccc(C(F)(F)F)c3)cc2C(=O)Nc2ccc(C)c(S(=O)(=O)N3CCOCC3)c2)cc1	inactive
Cc1ccc(NC(=O)c2cn(C(C)C)nc2-c2ccc(C(F)(F)F)cc2)cc1S(=O)(=O)N1CCOCC1	inactive
Cc1ccc(-c2nn(C(C)C)cc2CNc2ccc(C)c(S(=O)(=O)N3CCOCC3)c2)cc1	inactive
Cc1ccc(-c2nn(C(C)C)cc2C(=O)N(C)c2ccc(C)c(S(=O)(=O)N3CCOCC3)c2)cc1	inactive
Cc1ccc(-c2nn(C(C)C)cc2C(=O)Nc2ccc(C)c(S(=O)(=O)N3CCOCC3)c2)cc1	inactive
Cc1ccc(-c2nn(-c3ccc(Cl)cc3Cl)cc2C(=O)Nc2ccc(C)c(S(=O)(=O)N3CCOCC3)c2)cc1	inactive

Target: T1, Bile acid receptor (Homo sapiens)
Test: Ratio of E16 IC50 to compound IC50 for human GST-tagged FXR after 20 mins by TR-FRET assay
Settings: not given

Compound	Ratio IC50
Cc1ccc(-c2nn(-c3ccc(F)cc3)cc2C(=O)Nc2ccc(C)c(S(=O)(=O)N3CCOCC3)c2)cc1	3
Cc1ccc(-c2nn(-c3cccc(C(F)(F)F)c3)cc2C(=O)Nc2ccc(C)c(S(=O)(=O)N3CCOCC3)c2)cc1	3
Cc1ccc(-c2nn(-c3ccc(Cl)cc3Cl)cc2C(=O)Nc2ccc(C)c(S(=O)(=O)N3CCOCC3)c2)cc1	3

Target: T1, Bile acid receptor (Homo sapiens)
Test: Inhibition of GW4064-induced transactivation of FXR (unknown origin) expressed in HEK293T cells at 1 uM after 16 hrs by beta-lactamase reporter gene assay relative to control
Assay type: cell-based
Settings: HEK-293T

Compound	inhibition
COc1cccc(Cn2cc(CNc3ccc(C)c(S(=O)(=O)N4CCOCC4)c3)c(C(C)C)n2)c1	inactive
Cc1ccc(-c2nn(C(C)C)cc2CNc2ccc(C)c(S(=O)(=O)N3CCOCC3)c2)cc1	inactive
Cc1ccc(-c2nn(C(C)C)cc2C(=O)N(C)c2ccc(C)c(S(=O)(=O)N3CCOCC3)c2)cc1	inactive

Target: T1, Bile acid receptor (Homo sapiens)
Test: Agonist activity at human FXR
Settings: not given

Compound	Activity
Cc1ccc(-c2nn(-c3ccccc3)cc2C(=O)Nc2cccc(S(=O)(=O)N3CCOCC3)c2)cc1	inactive
O=C(Nc1ccc(S(=O)(=O)N2CCOCC2)cc1)c1cn(-c2ccccc2)nc1-c1ccc(F)cc1	inactive
O=C(Nc1cccc(S(=O)(=O)N2CCOCC2)c1)c1cn(-c2ccccc2)nc1-c1ccc(Cl)cc1	inactive
O=C(Nc1ccc(S(=O)(=O)N2CCOCC2)cc1)c1cn(-c2ccccc2)nc1-c1ccc(Cl)cc1	inactive
Cc1ccc(NC(=O)c2cnn(-c3cccnc3)c2)cc1S(=O)(=O)N1CCOCC1	inactive
O=C(Nc1cccc(S(=O)(=O)N2CCOCC2)c1)c1cn(-c2ccccc2)nc1-c1ccc(F)cc1	inactive
O=C(Nc1cccc(S(=O)(=O)N2CCOCC2)c1)c1cn(-c2ccccc2)nc1-c1ccccc1	inactive
